Source: PubChem
CFTR F508del cor = F508del CFTR correction, initial screen, CFBE line, single point; CFBE cells, YFP halide quenching; stimulated with forskolin plus potentiator P3; % fluorescence drop versus neutral controls; activity (quench increase), % at 7.58 µM; 350,000 tested, 0.36% active;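 active = mean added fluorescence quench of at least 8% versus neutral control, with both replicates also reaching 8%; inconclusive = only one of the mean or replicate conditions met; inactive = mean below 8% and not both replicates reaching 8%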;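 note: cells transiently co-express mutant CFTR-F508del with the halide-sensitive YFP; corrector assay measuring rescue of mutant channel to the surface after 24 h compound exposure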
DENV2 CPE = inhibitors of DENV2 cytopathic effect, primary screen, cell-based, plate reader, single concentration; DENV2-infected cells, cytopathic effect rescue; CPE inhibition, % at 9.99 µM; 350,000 tested, 1.7% active; AID 651640, 2012; in the data active = CPE inhibition above about 20%, passing the limit was not always enough; inconclusive = no clear call, values can overlap the other calls; tested in BHK-21 cells
ERAP1 inh = human ERAP1 aminopeptidase inhibitors, primary screen, biochemical, single point, plate reader | inhibition, % at 10.7 µM | AID 652197, 2013 | 340,000 tested, 0.15% active | Endoplasmic reticulum aminopeptidase 1 (Homo sapiens), Q9NZ08 | recombinant ERAP1, Leu-AMC fluorescence, 60 min;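 active = mean replicate inhibition of at least 30%, or all replicates individually reaching that 30% level; inactive = mean below 30% and not every replicate reaching it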
Target sequence (Q9NZ08 whole entry, looked up): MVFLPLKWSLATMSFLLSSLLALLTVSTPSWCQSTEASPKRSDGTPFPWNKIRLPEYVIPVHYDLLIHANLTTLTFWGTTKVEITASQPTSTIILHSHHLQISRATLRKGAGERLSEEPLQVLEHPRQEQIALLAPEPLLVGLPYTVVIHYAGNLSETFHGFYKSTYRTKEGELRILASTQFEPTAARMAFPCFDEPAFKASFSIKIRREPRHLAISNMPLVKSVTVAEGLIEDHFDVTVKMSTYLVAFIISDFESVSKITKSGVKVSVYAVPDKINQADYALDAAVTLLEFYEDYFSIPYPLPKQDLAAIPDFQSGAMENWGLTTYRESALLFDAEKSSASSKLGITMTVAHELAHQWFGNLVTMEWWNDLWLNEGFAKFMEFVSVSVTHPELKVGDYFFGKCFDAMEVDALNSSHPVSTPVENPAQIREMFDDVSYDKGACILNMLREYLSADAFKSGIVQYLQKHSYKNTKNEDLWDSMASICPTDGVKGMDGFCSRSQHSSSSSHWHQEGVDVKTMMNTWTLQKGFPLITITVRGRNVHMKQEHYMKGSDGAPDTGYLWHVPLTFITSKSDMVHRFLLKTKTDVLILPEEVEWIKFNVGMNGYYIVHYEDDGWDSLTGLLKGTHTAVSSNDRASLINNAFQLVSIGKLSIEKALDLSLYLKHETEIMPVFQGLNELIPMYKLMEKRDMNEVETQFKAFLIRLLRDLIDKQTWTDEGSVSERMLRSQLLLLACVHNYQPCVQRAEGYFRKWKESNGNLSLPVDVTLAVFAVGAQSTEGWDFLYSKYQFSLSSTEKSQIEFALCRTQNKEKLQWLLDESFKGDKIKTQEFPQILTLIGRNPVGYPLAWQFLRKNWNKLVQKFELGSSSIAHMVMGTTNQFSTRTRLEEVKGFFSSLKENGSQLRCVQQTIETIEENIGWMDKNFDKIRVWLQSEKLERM
E-sel inducer = E-selectin induction in HUVECs, primary screen, imaging, HUVEC, immunofluorescence imaging, single point; activation, % at 7.58 µM; AID 686992, 2013; 260,000 tested, 0.37% active; P16581; normalized: neutral wells 0, TNF-alpha wells 100;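 active = mean E-selectin-positive cell signal at least 10% of the positive control, reached in at least 60% of replicates, without over 20% cell loss; inconclusive = no rule given, readout overlaps actives, possibly toxicity-flagged; inactive = the rest, including those meeting only one limit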
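System: HUVEC / Compound: single concentration / Signal: immunofluorescence imaging / Read-out: percent E-selectin-positive cells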
miR-122 sensor = miR-122 Renilla sensor signal increase in Huh7, primary screen, miR-122 inhibitor project, cell-based, single point, plate reader; Huh7 miR-122 Renilla luciferase sensor, 48 h; neutral wells = 0, positive control = 100; activation (reporter increase), % at 12.5 µM; 340,000 tested, 0.3% active; AID 602342, 2012;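 active = mean replicate activation score at least 90 and every replicate individually at or above 90; inconclusive = only one of the two criteria met; inactive = neither criterion met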;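 note: higher luciferase means less miR-122 activity so hits act as miR-122 inhibitors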
INS-1E GSIS act = GLuc luminescence reporter in INS-1E cells, primary screen for activators of glucose-dependent secretion of insulin; AID 743287, 2014; activation, % at 16.6 µM; 370,000 tested, 0.61% active; INS-1E GLuc reporter insulin secretion, 2-3 h;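 active = lowest replicate activation of at least 40%, so every replicate reaches that level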
Hits are given with their value; . = inactive; ? = inconclusive; / = no result given; ! = not active in a repeat. In the library only some 2.6% were active in any assay of this set; here they are far more common.

SMILES	CFTR F508del cor	DENV2 CPE	ERAP1 inh	E-sel inducer	miR-122 sensor	INS-1E GSIS act
N#Cc1nc(NCC(F)F)nc(Nc2cc(F)cc(F)c2)n1	8.0	/	/	.	/	.
CCN(C[C@H]1N[C@@](CC)(C(=O)OC)[C@H]2C(=O)N(Cc3ccccc3)C(=O)[C@@H]12)C(=O)COc1ccccc1	.	66	/	.	/	.
O=C(NC[C@H]1[C@@H](c2ccccc2)[C@@H](CO)N1Cc1ccccc1)c1ccccn1	.	.	.	.	/	.
COCC(=O)N1[C@@H](C#N)[C@@H](c2ccc(C3=CCCCC3)cc2)[C@@H]1CO	.	24.1	.	.	/	.
Cc1cccc(C)c1NC(=O)NC1CCc2ccccc21 (stereo not drawn)	.	.	.	.	.	119
COc1ccc(CCNC(=O)C(=O)c2c(C)n(C)c3ccccc23)cc1OC	.	.	.	/	.	46.0
C[C@@H]1CN([C@@H](C)CO)C(=O)c2cc(C#Cc3cccnc3)cnc2O[C@@H]1CN(C)C(=O)CN(C)C	.	?	.	.	.	.
CSCc1cc(N2CCCC2)nc(-c2ccccc2)n1	.	.	.	.	/	.
CC(=O)N(C)C[C@@H]1Oc2ncc(-c3ccc(C)cc3)cc2C(=O)N([C@@H](C)CO)C[C@@H]1C	.	?	.	.	.	.
COc1ccc2c3c([nH]c2c1)[C@H](CO)N(C(=O)C1CCCC1)CC31CN(Cc2cccc(F)c2)C1	.	.	/	.	/	.
Cc1ccc(S(=O)(=O)N(C)C[C@H]2Oc3ccc(NC(=O)NC4CCCCC4)cc3CC(=O)N([C@H](C)CO)C[C@H]2C)cc1	.	.	.	.	.	.
C[C@H]1CN([C@@H](C)CO)C(=O)c2cc(-c3cccc(F)c3)cnc2O[C@H]1CN(C)C(=O)Nc1cc(F)ccc1F	.	.	.	.	.	.
Cn1c(=O)[nH]c(=O)c2c1nc(CN1CCN(c3cccc(Cl)c3)CC1)n2CCCc1ccccc1	.	.	.	?	.	.
CN1C(=O)c2cc(NC(=O)c3ccc(F)cc3)ccc2OC[C@@H]2O[C@@H](CC(=O)NCC3CCCCC3)CC[C@H]21	.	.	.	.	.	.
Cc1ccc(C2(C)NC(=O)N(CC(=O)Nc3ccccc3C(=O)NC3CCCC3)C2=O)cc1 (stereo not drawn)	.	62.2	.	.	.	.
C[C@@H]1CN([C@@H](C)CO)C(=O)c2cc(NS(=O)(=O)c3ccccc3)ccc2O[C@H]1CN(C)C(=O)Nc1cccc2ccccc12	.	27	.	.	.	.
Cc1cc(CCNC=O)c(C)c2c1oc1ccccc12	.	.	.	.	/	57.1
O=C1NC(Cc2ccc(O)cc2)c2nc3ccccc3c(=O)n2-c2cc(Cl)ccc21 (stereo not drawn)	.	.	.	.	/	/
COc1ccc(-c2ccc([C@H]3[C@@H](C#N)N(C(=O)NC(C)C)[C@H]3CO)cc2)cc1	.	.	.	.	/	.
C[C@@H]1CN([C@H](C)CO)S(=O)(=O)c2ccc(C#C[C@@H](C)O)cc2O[C@@H]1CN(C)C(=O)CC1CC1	.	.	.	.	.	.
COc1ccc2ccc(=O)oc2c1CC=C(C)C	.	.	.	/	.	62
CNC(=O)C[C@@H]1CC[C@H]2[C@@H](COC[C@@H](O)CN2Cc2ccc(Cl)c(Cl)c2)O1	.	.	/	.	.	.
CCOC(=O)c1c(-c2ccc(-c3ccccc3)cc2)csc1NC(=O)CNCCN(C)C	.	.	.	.	.	180
O=C(CN1CCOCC1)N1CCCCN2[C@H](C1)[C@H](c1ccc(C#Cc3ccccc3F)cc1)[C@@H]2CO	.	43.2	.	.	.	.
Cn1c2ccccc2c2cc(/C=N/NC(=O)c3cc(O)cc(O)c3)ccc21	.	.	.	74	.	.
SMILES	CFTR F508del cor	DENV2 CPE	ERAP1 inh	E-sel inducer	miR-122 sensor	INS-1E GSIS act
CS(=O)(=O)Nc1ccc2c(c1)[C@H]1C[C@@H](CC(=O)NCC3CC3)O[C@H](CO)[C@H]1O2	.	.	.	.	.	.
Cc1ccccc1-c1cc(=O)c2ccccc2o1	.	.	/	.	.	.
COc1ccc(NC2CCCN(C(=O)c3csc(C(C)C)n3)C2)cc1OC (stereo not drawn)	.	.	.	78.6	.	.
CC(C)NC(=O)N(C)C[C@@H]1Oc2ccc(NS(=O)(=O)c3cccs3)cc2CC(=O)N([C@@H](C)CO)C[C@@H]1C	.	21.6	.	.	.	.
COc1ccc(S(=O)(=O)N(C)C[C@H]2Oc3c(NC(=O)Nc4c(C)noc4C)cccc3C(=O)N([C@@H](C)CO)C[C@H]2C)cc1	.	.	.	175!	.	.
COc1ccc(NC(=O)Nc2ccc3c(c2)C(=O)N([C@H](C)CO)C[C@@H](C)[C@@H](CN(C)CC2CCCCC2)OCCCC[C@@H](C)O3)cc1	.	.	.	.	.	.
C[C@@H]1CN([C@H](C)CO)C(=O)c2cccc(NC(=O)c3nc4ccccc4s3)c2O[C@@H]1CN(C)Cc1ccncc1	.	.	.	/	.	.
C[C@@H]1CCCCO[C@@H](CN(C)S(C)(=O)=O)[C@H](C)CN([C@H](C)CO)C(=O)c2cc(NC(=O)Nc3ccc(C(F)(F)F)cc3)ccc2O1	.	.	.	.	.	.
C[C@@H]1CCCCO[C@H](CN(C)CC2CC2)[C@H](C)CN([C@@H](C)CO)C(=O)c2cc(NS(=O)(=O)c3cccs3)ccc2O1	.	41.6	.	.	/	.
C[C@@H]1CN([C@@H](C)CO)C(=O)Cc2cc(NC(=O)Nc3cccc4ccccc34)ccc2O[C@@H]1CN(C)Cc1ccc(C(=O)O)cc1	.	49	.	.	.	.
Cc1ccc(S(=O)(=O)c2cccc(S(=O)(=O)N3CCCC3)c2)cc1S(=O)(=O)N1CCCC1	/	/	/	/	110	/
COc1cccc(C(=O)c2c(-c3ccccc3)ncc3cc(OC)c(OC)cc23)c1	.	27	.	.	.	.
C[C@@H](NC(=O)C[C@@H]1C=C[C@H](NC(=O)Nc2ccc3c(c2)OCO3)[C@H](CO)O1)c1ccccc1	.	.	.	.	.	.
O=C(NCc1cccnc1)c1cc(C2CCCCN2C(=O)CCCc2ccccc2)on1 (stereo not drawn)	12	.	.	.	.	.
COc1ccc(CCNC(=O)CSc2ccccn2)cc1OC	.	.	.	/	/	.
CO[C@H]1CN(C)C(=O)c2cc(NC(=O)C3CC3)ccc2OC[C@@H](C)N(CCc2ccccc2)C[C@@H]1C	.	/	/	.	.	.
COc1ccc(NC(=O)N2C[C@H](O)COC[C@H]3O[C@H](CC(=O)N4CCCCC4)CC[C@@H]32)cc1	.	.	.	.	.	.
O=C(C1CC1)N1CC[C@@H]2[C@H]1c1cc(-c3ccc(F)cc3)ccc1N[C@@H]2CO	.	122	/	.	.	.
